According to ChEMBL document CHEMBL1155544, “Syntheses and structure-activity relationship (SAR) studies of 2,5-diazabicyclo[2.2.1]heptanes as novel alpha7 neuronal nicotinic receptor (NNR) ligands” (Bioorg Med Chem Lett, 2010):

Test: Metabolic stability in human liver microsome assessed as compound remaining after 30 mins
Assay type: ADME
Conditions: liver microsomes, read-out: Stability
Summary of the method: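 Human liver microsomes, 30 min incubation; read-out is percent of parent compound remaining.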

Question: With `CN1C[C@@H]2C[C@H]1CN2c1ccc(-c2ccc3[nH]ccc3c2)nn1` as the compound, how does the remaining at 0.5 h read?
Answer: 97%
